pIC50: −log10 of the molar value. Each block holds one compound with its values, some of them ahead of it. Activity calls are given as the source filed them. No cut-off for these calls is given here.
Legend:
[1] = test system: Salmonella typhimurium; test: Genotoxicity in Salmonella typhimurium TA98 in presence of rat liver S9 fraction by Ames test; assay type: toxicity, organism-based; details: salmonella enterica subsp. enterica serovar typhimurium
[2] = test system: COLO 320DM; test: Inhibition of Wnt/beta-catenin signaling pathway in human COLO 320DM cells assessed as reduction in AXIN2 level qRT-PCR analysis; assay type: cell-based; details: dose 0.1-100 nM
[3] = test system: COLO 320DM; test: Inhibition of Wnt/beta-catenin signaling pathway in human COLO 320DM cells assessed as stabilization of AXIN2 at 0.1 to 100 nM by immunoblot analysis; assay type: cell-based; details: dose 0.1-100 nM
[4] = test system: Salmonella typhimurium; test: Genotoxicity in Salmonella typhimurium TA100 in presence of rat liver S9 fraction by Ames test; assay type: toxicity, organism-based; details: salmonella enterica subsp. enterica serovar typhimurium
[5] = test system: COLO 320DM; test: Inhibition of Wnt/beta-catenin signaling pathway in human COLO 320DM cells assessed as stabilization of AXIN1 at 0.1 to 100 nM by immunoblot analysis; assay type: cell-based; details: dose 0.1-100 nM
[6] = test system: COLO 320DM; test: Inhibition of Wnt/beta-catenin signaling pathway in human COLO 320DM cells assessed as reduction in APCDD1 level qRT-PCR analysis; assay type: cell-based; details: dose 0.1-100 nM
[7] = biological target: T1, Nuclear receptor subfamily 1 group I member 2 (Homo sapiens, UniProt O75469); test: Inhibition of PXR (unknown origin) at 100 uM
T1 sequence (O75469 whole entry): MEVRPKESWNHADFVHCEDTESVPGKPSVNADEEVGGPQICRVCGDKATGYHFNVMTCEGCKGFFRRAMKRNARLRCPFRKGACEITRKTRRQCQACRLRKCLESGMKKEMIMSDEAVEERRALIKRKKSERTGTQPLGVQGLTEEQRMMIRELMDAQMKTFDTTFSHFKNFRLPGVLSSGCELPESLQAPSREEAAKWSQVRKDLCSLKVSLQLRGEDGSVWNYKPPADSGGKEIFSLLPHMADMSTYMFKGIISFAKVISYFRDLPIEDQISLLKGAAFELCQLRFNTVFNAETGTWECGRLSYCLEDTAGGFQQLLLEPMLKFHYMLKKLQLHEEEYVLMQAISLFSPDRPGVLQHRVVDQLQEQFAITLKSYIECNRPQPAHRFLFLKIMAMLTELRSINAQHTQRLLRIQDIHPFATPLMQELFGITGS

[8] = test system: COLO 320DM; test: Inhibition of Wnt/beta-catenin signaling pathway in human COLO 320DM cells assessed as reduction in cytoplasmic beta-catenin level at 0.1 to 100 nM by immunoblot analysis; assay type: cell-based; details: dose 0.1-100 nM
[9] = test system: COLO 320DM; test: Inhibition of Wnt/beta-catenin signaling pathway in human COLO 320DM cells assessed as reduction in nuclear beta-catenin level at 0.1 to 100 nM by immunoblot analysis; assay type: cell-based; details: dose 0.1-100 nM
[10] = test system: COLO 320DM; test: Inhibition of Wnt/beta-catenin signaling pathway in human COLO 320DM cells assessed as reduction in DKK1 level qRT-PCR analysis; assay type: cell-based; details: dose 0.1-100 nM
[11] = test system: COLO 320DM; test: Inhibition of Wnt/beta-catenin signaling pathway in human COLO 320DM cells assessed as reduction in NKD1 level qRT-PCR analysis; assay type: cell-based; details: dose 0.1-100 nM
[12] = test system: COLO 320DM; test: Inhibition of Wnt/beta-catenin signaling pathway in human COLO 320DM cells assessed as effect on TNKS1/2 level by immunoblot analysis; assay type: cell-based; details: dose 0.1-100 nM
[13] = Inhibition of Wnt/beta-catenin signaling pathway in HEK293T cells incubated for 24 hrs by dual-Glo luciferase assay; assay type: cell-based; details: Homo sapiens, HEK-293T
Procedure, shortened: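 Luciferase-based WNT/β-catenin pathway reporter in human HEK293 cells, run as in earlier work with a reference tankyrase inhibitor included. Each concentration tested in triplicate. IC50 derived by curve fitting, with T/F-tests applied to the fit.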

[14] = Metabolic stability in human liver microsomes assessed as intrinsic clearance measured per mg protein incubated up to 60 mins in presence of NADPH by UPLC-MS/MS analysis; assay type: ADME, Microsome
[15] = Apparent permeability across apical to basolateral side in human Caco-2 cells at 10 uM incubated for 120 mins by LC-MS/MS analysis; assay type: ADME, cell-based
[16] = Metabolic stability in mouse liver microsomes assessed as intrinsic clearance measured per mg protein incubated up to 60 mins in presence of NADPH by UPLC-MS/MS analysis; assay type: ADME, Microsome; details: read-out: CLH

- IC50 [7]: Not Active
SMILES: CCOc1ccc(-c2nnc([C@H]3C[C@H](NC(=O)c4cccc5nccnc45)C3)n2-c2ccccc2F)nc1
- Activity [1]: Non-Toxic
- inhibition [2]: Dose-Dependent Effect
- inhibition [3]: Active
- Activity [4]: Non-Toxic
- inhibition [5]: Active
- inhibition [6]: Dose-Dependent Effect
- inhibition [8]: Active
- inhibition [9]: Active
- inhibition [10]: Dose-Dependent Effect
- inhibition [11]: Dose-Dependent Effect
- inhibition [12]: Dose-Dependent Effect

SMILES: CCOc1ccc(-c2nnc([C@H]3C[C@H](NC(=O)c4ccnc5cccnc45)C3)n2-c2ccccc2F)nc1
- pIC50 [13]: 9.20

SMILES: CCOc1ccc(-c2nnc([C@H]3C[C@H](NC(=O)c4ccnc5cc(F)cnc45)C3)n2-c2ccccc2F)nc1
- pIC50 [13]: 9.77

- microsomal CLint [14]: < 5 µL/min/mg
- Papp A→B at 2 h, 10 µM [15]: 39.5 ×10⁻⁶ cm/s
- microsomal CLint [16]: 27 µL/min/mg
SMILES: CCOc1ccc(-c2nnc([C@H]3C[C@H](NC(=O)c4ccccn4)C3)n2-c2ccccc2F)nc1
- Activity [1]: Non-Toxic
- Activity [4]: Non-Toxic

— ChEMBL document CHEMBL5029189, “Development of a 1,2,4-Triazole-Based Lead Tankyrase Inhibitor: Part II” (J Med Chem, 2021)
